Drawing on ChEMBL document CHEMBL3272003, “(-)-3-Isothujone, a small nonnitrogenous molecule with antinociceptive activity in mice” (J Med Chem, 1976), this text covers ED50, LD50 and Activity for ten compounds.

The test system of series [1] is Mus musculus. The experiment in a line: Antinociceptive activity in sc dosed male white mouse by Nilsen test. In kind it is functional.
In series [2] the test system is Mus musculus. The series is described as follows: Antinociceptive activity in sc dosed male white mouse by hot plate test. It is filed as functional. For orientation: In hot-plate and tail-flick tests a longer latency is read as antinociception.
The nature of series [3]: Toxicity in sc dosed male white mouse. In kind it is organism-based. Particulars: in vivo. The method, boiled down:
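LD50 determined in the same male white mouse strain, with the same vehicle and subcutaneous route as the antinociceptive tests. Room temperature was 23 °C. 95% confidence limits were obtained by probit analysis.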

Series [4] relates to Mus musculus. The experiment in a line: Antinociceptive activity in male white mouse at 20 mg/kg, sc by Nilsen test. In kind it is functional, organism-based. On the set-up: dose 20 mg/kg.
In series [5] the test system is Mus musculus. The series is described as follows: Antinociceptive activity in male white mouse at 100 mg/kg, sc by Nilsen test. It is filed as functional, organism-based. Details: dose 100 mg/kg.
Series [6] concerns Mus musculus. The experiment in a line: Toxicity in male white mouse assessed as induction of convulsions at 100 mg/kg, sc. It is filed as organism-based. On the set-up: dose 100 mg/kg, route subcutaneous. The following applies: in vivo.
Series [7] has as its system Mus musculus. The series is described as follows: Antinociceptive activity in male white mouse at 100 mg/kg, sc by hot plate test. It is filed as functional, organism-based. On the set-up: dose 100 mg/kg. The method, boiled down: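 Hot-plate antinociception test in male white mice, run by the standard method, with the compound given subcutaneously. Room temperature was held at 23 °C during testing.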

Series [8] has as its system Mus musculus. The experiment in a line: Toxicity in male white mouse assessed as induction of convulsions at 50 mg/kg, sc. It is filed as organism-based. On the set-up: dose 50 mg/kg, route subcutaneous. The following applies: in vivo.
Series [9] concerns Mus musculus. The series is described as follows: Toxicity in male white mouse assessed as induction of convulsions<40 mg/kg, sc. It is filed as organism-based. The following applies: in vivo.

The source made the active and inactive calls. The calls are words filed in the database; no cut-off is given here.

As for `CN1CC[C@]23c4c5ccc(O)c4O[C@H]2[C@@H](O)C=C[C@H]3[C@H]1C5.CN1CC[C@]23c4c5ccc(O)c4O[C@H]2[C@@H](O)C=C[C@H]3[C@H]1C5.O=S(=O)(O)O`, the ED50 – broadly, the midpoint of the dose-response relation – in series [1] was 0.8 mg/kg; in [2], 1.2 mg/kg.
Take `COc1ccc2c3c1O[C@H]1[C@@H](O)C=C[C@H]4[C@@H](C2)N(C)CC[C@@]341.Cl`: the ED50 in series [1] came out at 4.5 mg/kg; in series [2] it was 7.5 mg/kg. In addition, the LD50 (in general, the dose at which mortality reaches 50%) in series [3] turned out to be 270 mg/kg.
For `CCCCCc1cc(O)c2c(c1)OC(C)(C)C1CC=C(CO)CC21` (centres undefined), the median effective dose (ED50) in series [1] was 5.4 mg/kg; in series [2], 1.9 mg/kg.
`CCC(=O)C(CC(C)N(C)C)(c1ccccc1)c1ccccc1` (racemic) [METHADONE] showed an LD50 in series [3] of 44 mg/kg. In addition, in series [2], the 50% effect level (ED50) was put at a dose of 0.8 mg/kg.
For `CCCCCc1cc(O)c2c(c1)OC(C)(C)[C@@H]1CC=C(C)CC21` (some centres undefined), it took a dose of 8.8 mg/kg to reach the 50% effect level in series [2] (ED50). In addition, the result in series [4] was inactive.
On to `CCCCCc1cc(O)c2c(c1)OC(C)(C)[C@@H]1CCC(C)=C[C@@H]21` [DRONABINOL], for which the ED50 in [2] is 9.6 mg/kg.
In the case of `CC1C(=O)C[C@]2(C(C)C)C[C@H]12` (mixture of isomers), the LD50 in [3] came to 134 mg/kg. The same compound had an ED50 in series [2] of 16.7 mg/kg.
Take `CC(C)[C@]12CC(=O)[C@@H](C)[C@H]1C2`: the LD50 in series [3] is 442 mg/kg. The result in [5] and in [7] was Active. In series [6], the Activity entry is “Toxic”.
In the case of `CC(C)[C@]12C[C@@H](O)[C@H](C)[C@H]1C2`, in series [2], the 50% effect level (ED50) was put at a dose of 33.3 mg/kg.
In the case of `CC(C)[C@]12CC(=O)[C@H](C)[C@H]1C2`, the 50% effective dose (ED50) in series [1] is 14.1 mg/kg; in series [2] it was 6.5 mg/kg. This compound also displayed an LD50 in series [3] of 87.5 mg/kg. The Activity result is reported as “Toxic” in [8] and “Non-toxic” in [9].
